# Screens (PubChem)
# DENV2 CPE: protects cells from dengue virus 2 cytopathic effect. 350,000 tested, 1.7% active. CPE inhibition, % at 9.99 µM. DENV2-infected cells, cytopathic effect rescue, plate reader; in the data active = CPE inhibition above about 20%, passing the limit was not always enough; inconclusive = no clear call, values can overlap the other calls; tested in BHK-21 cells;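 also: 0% = median of neutral control wells and 100% = median of positive control wells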
# S100A4 MyoIIA: S100A4-myosin IIA interaction inhibition; P26447; S100A4/TAMRA-MyoIIA peptide fluorescence polarization; inhibition, % at 10.7 µM; 360,000 tested, 0.14% active;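 active = mean inhibition of at least 70% across replicates, with every replicate also reaching that level; inconclusive = mean inhibition reaches 70% but some replicates fall short; inactive = mean inhibition below 70%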
# Target sequence (P26447 whole entry, looked up): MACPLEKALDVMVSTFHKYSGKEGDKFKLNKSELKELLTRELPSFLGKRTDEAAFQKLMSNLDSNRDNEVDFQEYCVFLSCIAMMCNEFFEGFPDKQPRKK
#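 System – human S100A4 monomer protein, biochemical binding assay · Buffer or medium – Calcium-containing HEPES buffer, pH 7.2 · Timing – 5 min between mix addition and reading · Also added – TAMRA-labelled myosin IIA heavy-chain peptide probe, 5 nM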
# SIRT5 block: sirtuin-5 (human) deacylase inhibition | Q9NXA8 | Purified SirT5, succinyl-peptide AMC, trypsin-coupled fluorescence | inhibition, % at 15 µM | 330,000 tested, 1.1% active | AID 652115; in the data active = inhibition above about 15%; inconclusive = no clear call, values can overlap the other calls
# Target sequence (Q9NXA8 whole entry, looked up): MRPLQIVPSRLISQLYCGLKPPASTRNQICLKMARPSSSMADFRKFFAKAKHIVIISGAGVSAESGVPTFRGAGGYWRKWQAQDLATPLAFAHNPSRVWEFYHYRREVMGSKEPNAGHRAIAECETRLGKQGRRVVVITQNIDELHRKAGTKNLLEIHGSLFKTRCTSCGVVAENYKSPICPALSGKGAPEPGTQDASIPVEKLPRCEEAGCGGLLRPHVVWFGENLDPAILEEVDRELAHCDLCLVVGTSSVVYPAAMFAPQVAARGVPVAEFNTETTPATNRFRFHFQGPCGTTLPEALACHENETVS
# C2C12 statin: protects C2C12 myotubes from simvastatin toxicity; ATP luminescence, 48 h; scaled: DMSO 0, geranylgeraniol control 100; rescue of ATP level, % at 7.49 µM; 330,000 tested, 0.78% active; AID 602340;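 active = mean ATP rescue above about 67%, or every replicate alone reaching that limit, limit read from the data, passing the limit was not always enough; inconclusive = no clear call, values can overlap the other calls; inactive = mean under the limit and some replicate under it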;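 also: myotubes were challenged with 10 µM simvastatin during compound exposure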
# PGC1a acetyl inh: modulators of PGC1a acetylation; U2OS PGC1a acetylation, AlphaScreen anti-acetyl-lysine; with virally co-expressed GCN5 acetyltransferase; inhibition, % at 15.6 µM; 350,000 tested, 0.17% active;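 active = every replicate shows inhibition of at least 40%; inconclusive = mean inhibition at least 40% but some replicate below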;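 also: 0% = neutral control wells and 100% = positive control wells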
# Starred values were filed as active, the others as inactive; ? = inconclusive; nt = no result shown; ! = a repeat was not active. Compounds with a hit are over-represented: about 2.9% of the library has one in this group of screens.
SMILES,DENV2 CPE,S100A4 MyoIIA,SIRT5 block,C2C12 statin,PGC1a acetyl inh
Cc1noc(C)c1S(=O)(=O)N(C)C[C@@H]1Oc2ccc(NS(=O)(=O)c3cn(C)cn3)cc2C(=O)N([C@@H](C)CO)C[C@@H]1C,1,0,2,40,7
CC(=O)OCC(C)n1[nH]c2ccccc2c1=O (stereo unspecified),-9,1,40*,-1,3
COc1ccc(C2C3C=CCC(c4cccc(-c5ccc(C)cc5)c4)C3C(=O)N2Cc2ccccc2)cc1Cl (stereo unspecified),-8,-2,nt,-5,nt
CC(=O)Nc1ccc(C(=O)CCl)cc1,27*,94*,nt,0,1
CN1C(=O)c2cc(NC(=O)NC3CCCC3)ccc2OC[C@H]2O[C@H](CC(=O)NC3CCC3)CC[C@@H]21,61*,-7,-6,-12,0
C[C@H](CO)N1C[C@H](C)[C@@H](CN(C)C(=O)Nc2cccc(F)c2)Oc2cc(C#CC3(O)CCCC3)ccc2S1(=O)=O,5,7,-5,-57,0
C[C@@H]1CN([C@H](C)CO)C(=O)c2cc(/C=C/c3ccccc3)cnc2O[C@H]1CN(C)C(=O)C1CC1,nt,nt,nt,18,4
COc1ccc(-c2n[nH]c(C)c2-c2cc(OC)ccc2O)cc1,nt,nt,nt,134*,-5
C[C@@H](NC(=O)C[C@H]1CC[C@@H](NC(=O)CN2CCOCC2)[C@@H](CO)O1)c1ccccc1,5,5,17*,-2,5
CC(C)NC(=O)Nc1ccc2c(c1)C(=O)N([C@H](C)CO)C[C@@H](C)[C@@H](CN(C)Cc1ccc(C(F)(F)F)cc1)OCCCC[C@@H](C)O2,42*,-25,4,nt,-2
CCc1cc2c(=O)[nH]c(Cc3ccc(OC)cc3)nc2s1,-2,-1,-3,nt,nt
CCCCN1C(=O)C(CC(=O)NCC2CCCCC2)CC(C(=O)N(CC)CC)=C1C (stereo unspecified),-6,-15,17*,-5,-17
Cc1noc(C)c1S(=O)(=O)Nc1ccc2c(c1)C(=O)N([C@H](C)CO)C[C@@H](C)[C@H](CN(C)Cc1ccc(C(=O)O)cc1)OCCCC[C@@H](C)O2,12,15,-3,nt,-7
C[C@@H]1CN([C@@H](C)CO)C(=O)c2cc(NC(=O)Nc3ccccc3)ccc2O[C@H]1CN(C)Cc1ccc(C(F)(F)F)cc1,21*,4,3,-27,1
CCOC(=O)CC1C(=O)NCCN1C(=O)NC1CCCCC1 (stereo unspecified),nt,nt,nt,3,0
COc1ccc(S(=O)(=O)N(C)C[C@H]2OCCCC[C@H](C)Oc3ccc(NS(C)(=O)=O)cc3C(=O)N([C@H](C)CO)C[C@@H]2C)cc1,20*,-6,-7,nt,-10
C[C@H](CO)N1C[C@H](C)[C@@H](CN(C)Cc2ccc(C(=O)O)cc2)Oc2ccc(NC(=O)Nc3ccc4c(c3)OCO4)cc2CC1=O,nt,6,0,-9,-2
Cc1ccc(S(=O)(=O)N2[C@@H](c3ccccc3)C(C(=O)O)=CC[C@H]2c2ccc(Cl)cc2)cc1,15,-2,26*,-1,nt
Cc1ccc(NC(=S)NCCSc2ccc(Cl)cc2)cc1,2,-4,6,nt,1
O=C(COc1ccccc1)Nc1ncn[nH]1,8,-9,30*,1,5
O=C(NCc1ccccc1)C1=C[C@@H](C2CC2)C[C@@H](OCc2ccc(CO)cc2)O1,26*!,-10,6,-19,2
CC(C)c1ccc(Nc2ncc3c(n2)CCN(C(=O)Nc2ccc(F)c(Cl)c2)C3)cc1,20*,-2,-3,-10,nt
Brc1ccc(-c2nnc(-c3cccnc3)o2)cc1,82*,-5,-1,nt,nt
O=C(COC(=O)Cc1c(F)cccc1Cl)Nc1ccc2[nH]c(=O)[nH]c2c1,6,-5,15*,-2,9
C[C@@H]1CCCCO[C@H](CN(C)CC2CCCCC2)[C@@H](C)CN([C@@H](C)CO)C(=O)c2cc(NS(=O)(=O)c3cccs3)ccc2O1,-1,-3,-1,nt,-6
SMILES,DENV2 CPE,S100A4 MyoIIA,SIRT5 block,C2C12 statin,PGC1a acetyl inh
N#Cc1cccc(-c2ccc(C3[C@@H]4CN(C(=O)c5cccnc5)C[C@H]3N4)cc2)c1 (stereo partly specified),84*!,nt,nt,nt,3
C[C@@H]1CN([C@H](C)CO)C(=O)Cc2cc(NC(=O)Nc3ccc(C(F)(F)F)cc3)ccc2O[C@@H]1CN(C)C(=O)Nc1ccc2c(c1)OCO2,-13,-1,13,nt,16
CC(C)CCN1C(=O)c2ccccc2C1c1nnnn1-c1ccc2c(c1)OCCO2 (stereo unspecified),-2,-1,25*,nt,nt
O=C(Nc1ccc(S(=O)(=O)NC2=NCCCCC2)cc1)c1ccc(Cl)c([N+](=O)[O-])c1,?,-1,2,-1,2
C[C@@H]1CN([C@@H](C)CO)S(=O)(=O)c2ccc(C#CC(C)(C)O)cc2O[C@@H]1CN(C)C(=O)C1CC1,nt,nt,nt,13,2
O=C(CCS(=O)(=O)Cc1ccccc1)Nc1nncs1,11,0,19*,-2,nt
C[C@@H]1CN([C@@H](C)CO)C(=O)c2cccc(NC(=O)c3nc4ccccc4s3)c2O[C@@H]1CN(C)Cc1ccc(C(=O)O)cc1,3,14,-4,nt,4
C[C@H]1CN([C@@H](C)CO)S(=O)(=O)c2ccc(C#CC3CCCC3)cc2O[C@H]1CN(C)Cc1ccccc1C(=O)O,0,-91,8,-2,0
C[C@@H]1CN([C@H](C)CO)C(=O)c2cc(C#CC3CC3)cnc2O[C@@H]1CN(C)C(=O)c1ccc(F)cc1,8,-6,-2,-4,4
O=C(C[C@@H]1C=C[C@H](NC(=O)CN2CCOCC2)[C@H](CO)O1)NCc1cccc(F)c1,-1,55,5,0,0
CC(C)C[C@@H]1NC(=O)[C@@H]2C[C@H](C(=O)O)[C@H](c3cccc(OCCO)c3)N2C1=O,3,-7,-1,nt,5
C[C@H](CO)N1C[C@H](C)[C@@H](CN(C)S(=O)(=O)c2ccc(Cl)cc2)Oc2ccc(NC(=O)C3CC3)cc2CC1=O,30*,-6,-3,-21,-4
N#CCCn1cc(C(=O)CN2C(=O)NC3(CCc4ccccc43)C2=O)c2ccccc21 (stereo unspecified),34*,-5,1,3,-3
O=C(COc1cccc2ccccc12)N1CCN(c2ccccc2)CC1,nt,nt,nt,?,5
CN1C(=O)c2cc(NC(=O)c3cccs3)ccc2OC[C@H]2O[C@@H](CC(=O)NCCN3CCCCC3)CC[C@@H]21,5,-3,3,9,6
Cc1c(C(N)=O)sc(N)c1C(=O)OC(C)C,nt,nt,nt,nt,1
Nc1ccc(Nc2ccccc2)c(S(=O)(=O)O)c1,1,-12,55*,0,-2
C[C@H]1CN([C@@H](C)CO)C(=O)c2ccccc2-c2ccccc2CO[C@H]1CN(C)Cc1ccc(F)cc1,0,10,23*,nt,-1
O=C(NC(c1ccc(Cl)cc1)c1cnccn1)C1CCN(Cc2ccc(Oc3ccccc3)cc2)CC1 (stereo unspecified),84*,3,0,-8,-11
Cc1ccc(S(=O)(=O)Nc2ccc3c(c2)C(=O)N([C@@H](C)CO)C[C@@H](C)[C@H](CN(C)Cc2ccc(C(F)(F)F)cc2)OCCCC[C@@H](C)O3)cc1,-23,-17,18*,nt,0
CCCNC(=O)C(Cc1ccc(F)cc1)NC(=O)c1ccc(C#N)cc1 (stereo unspecified),-5,0,nt,-8,-2
